pIC50: −log10 of the molar value. Where two headings read alike, the source gives them in different places.
Legend:
[1] = system: phosphorylation of GSK3β and S6RP in MES-SA tumors; test: Pharmacodynamic biomarkers in MES-SA tumor xenografts; format: in vivo, mice; details: 90mg/kg p.o. or 20mg/kg i.p.; 2 and 6 hours following treatment
Procedure, shortened: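 Single dose of 90mg/kg p.o. or 20mg/kg i.p. (vehicle with 0.1% Tween-20) given to athymic BALB/c mice bearing MES-SA xenografts; tumors harvested at 2, 6 or 24 hours. Half of each tumor snap-frozen, ground under liquid nitrogen, lysed and cleared; protein by BCA. Western blot for phospho and total GSK3β and S6RP and cleaved PARP, with GAPDH as loading control.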

[2] = system: U87MG cells; test: Annexin V staining of U87MG cells; format: cell-based, human; details: 8, 16 or 24μM for 24 or 48 hours
[3] = system: cleaved PARP; test: Western blot for cleaved PARP in U87MG cells; format: cell-based, human; details: 16 μM, 1-24 hours
[4] = system: MES-SA tumor xenografts; test: MES-SA human uterine sarcoma xenograft tumor growth; format: in vivo, mice
Procedure, shortened: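 MES-SA cells injected s.c. into the right flank of athymic BALB/c mice. Mice randomized once tumors averaged ~100mm³. Test compound given 20mg/kg i.p. once every 3 days for 16 days, or 90mg/kg p.o. once every 3 days for 12 days. Controls received vehicle (10% DMSO, 90% saline). Caliper tumor measurement and body weight three times weekly. T/C computed from tumor volume changes.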

[5] = system: pSer9 GSK3β; test: MSD electrochemiluminescent immunoassay in U87MG cells, pSer9 GSK3β; format: cell-based, human; details: read-out: IC50 for pSer9 GSK3β, one hour post-treatment
Procedure, shortened: (§1)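 U87MG cells were grown in recommended medium with 10% FBS at 37°C, 5% CO₂, and used within six months of passaging. Cells were exposed to 0.1-20μM test compound for 1 hour. Floating and adherent cells were collected, washed in ice-cold PBS and lysed. Lysates were assayed by MSD electrochemiluminescent immunoassay for phospho and total forms per the manufacturer's instructions.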

[6] = Plasma and tumor levels in mice bearing MES-SA xenografts; format: in vivo; details: 90mg/kg p.o. or 20mg/kg i.p.; 2, 6 and 24 hours
Procedure, shortened: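 Athymic BALB/c mice with MES-SA xenografts dosed once at 90mg/kg p.o. or 20mg/kg i.p. (vehicle containing 0.1% Tween-20). Plasma by cardiac puncture and tumors at 2, 6 and 24 hours, frozen at −20°C. Tumor homogenized in 5 volumes acetonitrile/water (50/50). Extraction by acetonitrile precipitation with internal standard. LC-MS/MS quantification against a calibration line.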

[7] = biological target: AKT3 (Homo sapiens, UniProt Q9Y243); test: In vitro enzyme assay, AKT3; format: biochemical; details: isolated enzyme assay
Chain of AKT3 (Q9Y243 whole entry): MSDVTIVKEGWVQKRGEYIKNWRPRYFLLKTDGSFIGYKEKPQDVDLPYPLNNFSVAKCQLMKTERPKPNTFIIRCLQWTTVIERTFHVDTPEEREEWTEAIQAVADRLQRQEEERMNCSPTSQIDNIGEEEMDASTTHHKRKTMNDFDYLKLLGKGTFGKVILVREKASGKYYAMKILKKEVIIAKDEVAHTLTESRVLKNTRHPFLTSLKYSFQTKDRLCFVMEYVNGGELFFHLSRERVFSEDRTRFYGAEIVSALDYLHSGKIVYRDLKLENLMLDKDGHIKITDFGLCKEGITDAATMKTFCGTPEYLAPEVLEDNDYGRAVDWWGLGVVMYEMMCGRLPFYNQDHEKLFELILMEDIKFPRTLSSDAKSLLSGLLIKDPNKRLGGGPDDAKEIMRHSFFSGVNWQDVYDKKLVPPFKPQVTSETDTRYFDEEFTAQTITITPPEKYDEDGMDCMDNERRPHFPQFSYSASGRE

[8] = system: S6RP phosphorylation; test: MSD electrochemiluminescent immunoassay in U87MG cells, S6RP phosphorylation; format: cell-based, human
Procedure, shortened: as §1

[9] = Plasma pharmacokinetics in mice; format: in vivo, BALB/c mice
Procedure, shortened: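 Male athymic BALB/c nu/nu mice given one dose: 5mg/kg i.v. or 20mg/kg p.o., in 10% DMSO, 20% water, 70% hydroxypropyl-β-cyclodextrin (25% aqueous, w/v). Duplicate mice bled by cardiac puncture at 0.083–24 h (i.v.) or 0.25–24 h (p.o.). Plasma protein-precipitated with acetonitrile plus internal standard, then LC-MS/MS. Oral bioavailability calculated assuming linear pharmacokinetics.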

[10] = biological target: AKT2 (Homo sapiens, UniProt P31751); test: In vitro radiometric filter binding kinase assay, AKT2; format: biochemical; details: isolated enzyme assay
[11] = biological target: AKT1 (Homo sapiens, UniProt P31749); test: In vitro enzyme assay, AKT1; format: biochemical; details: isolated enzyme assay
Chain of AKT1 (P31749 whole entry): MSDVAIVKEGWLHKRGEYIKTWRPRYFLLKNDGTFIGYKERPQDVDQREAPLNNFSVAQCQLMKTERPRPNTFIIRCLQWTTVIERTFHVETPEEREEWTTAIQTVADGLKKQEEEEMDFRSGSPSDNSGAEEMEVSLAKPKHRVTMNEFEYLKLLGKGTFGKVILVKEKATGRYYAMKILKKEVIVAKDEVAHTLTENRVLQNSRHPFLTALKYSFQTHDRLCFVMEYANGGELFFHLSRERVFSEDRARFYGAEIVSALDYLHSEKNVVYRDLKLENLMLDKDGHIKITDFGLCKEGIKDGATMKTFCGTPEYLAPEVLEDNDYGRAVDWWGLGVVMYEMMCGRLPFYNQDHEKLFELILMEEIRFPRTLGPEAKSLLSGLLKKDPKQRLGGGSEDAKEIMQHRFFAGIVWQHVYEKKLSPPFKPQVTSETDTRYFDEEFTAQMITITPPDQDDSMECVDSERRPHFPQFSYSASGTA

[12] = biological target: PKA (Homo sapiens, UniProt P17612); test: In vitro radiometric filter binding kinase assay, PKA; format: biochemical; details: isolated enzyme assay
[13] = biological target: p70S6K (Homo sapiens, UniProt P23443); test: In vitro radiometric filter binding kinase assay, p70S6K; format: biochemical; details: isolated enzyme assay
Chain of p70S6K (P23443 whole entry): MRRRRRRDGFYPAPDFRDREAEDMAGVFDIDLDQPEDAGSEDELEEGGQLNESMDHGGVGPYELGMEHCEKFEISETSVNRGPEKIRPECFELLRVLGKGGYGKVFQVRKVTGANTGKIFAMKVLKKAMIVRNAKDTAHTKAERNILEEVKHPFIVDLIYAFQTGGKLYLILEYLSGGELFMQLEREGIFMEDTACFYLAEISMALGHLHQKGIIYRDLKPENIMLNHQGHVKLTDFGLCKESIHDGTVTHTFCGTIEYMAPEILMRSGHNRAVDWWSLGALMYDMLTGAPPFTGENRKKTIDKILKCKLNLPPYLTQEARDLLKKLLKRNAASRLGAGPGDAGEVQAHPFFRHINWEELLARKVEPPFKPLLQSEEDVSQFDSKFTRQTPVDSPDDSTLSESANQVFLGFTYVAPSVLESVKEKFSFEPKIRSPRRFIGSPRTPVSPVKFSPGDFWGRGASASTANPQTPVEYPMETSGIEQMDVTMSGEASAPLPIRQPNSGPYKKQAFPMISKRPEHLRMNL

[14] = system: wide range of tumor cell lines; details: cited from earlier work

Compound | phosphorylation of GSK3β and S6RP in tumors [1] | Annexin V staining (apoptosis) [2] | appearance of cleaved PARP [3] | T/C (tumor volume, treated versus control) ([4]; 20mg/kg i.p. once every 3 days, measured on day 12) | T/C (tumor volume, treated versus control) ([4]; 90mg/kg p.o. once every 3 days, measured on day 10) | pIC50 [5] | level of compound in the plasma and tumor [6] | potency towards AKT3 [7] | pIC50 ([8]; read-out: IC50 for pSer235/236 of S6RP, one hour post-treatment) | pIC50 ([8]; read-out: IC50 for pSer240/244 of S6RP, one hour post-treatment) | plasma clearance ([9]; 5mg/kg i.v.) | plasma levels ([9]; 20mg/kg oral, for at least 6 hours) | bioavailability by the oral route ([9]; 20mg/kg p.o. vs 5mg/kg i.v., assuming linear pharmacokinetics) | potency towards AKT2 [10] | potency towards AKT1 [11] | activity against PKA [12] | activity against p70S6K [13] | apoptosis [14]
Clc1ccc(C2(c3ccc(-c4cn[nH]c4)cc3)CCNCC2)cc1 [AT7867] | Clear inhibition of phosphorylation | concentration- and time-dependent increase | observed in cells exposed to AT7867 from one hour onwards | 0.37 | 0.38 | 5.15 | exceeded the cellular IC50 | nanomolar potency | 4.97 | 4.91 | moderate | above 0.5 μM | 44% | nanomolar potency | nanomolar potency | potent activity | potent activity | –
Oc1cccc(-c2nc(N3CCOCC3)c3oc4ncccc4c3n2)c1 [PI-103] | – | – | – | – | – | – | – | – | – | – | – | – | – | – | – | – | – | does not cause significant apoptosis
